Screening results from PubChem.
The list is not random: actives were taken first. Their share in the collection is about 3.3%.
HTRA1 inh = blocks human HTRA1 serine peptidase. recombinant HTRA1, FP-rhodamine activity-based probe, fluorescence polarization. 0.5% of 340,000 active. AID 504803. inhibition, % at 5.96 µM; in the data active = inhibition above about 36%;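 also: 0% = enzyme with DMSO and 100% = wells lacking enzyme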
Target sequence (Q92743 whole entry, looked up): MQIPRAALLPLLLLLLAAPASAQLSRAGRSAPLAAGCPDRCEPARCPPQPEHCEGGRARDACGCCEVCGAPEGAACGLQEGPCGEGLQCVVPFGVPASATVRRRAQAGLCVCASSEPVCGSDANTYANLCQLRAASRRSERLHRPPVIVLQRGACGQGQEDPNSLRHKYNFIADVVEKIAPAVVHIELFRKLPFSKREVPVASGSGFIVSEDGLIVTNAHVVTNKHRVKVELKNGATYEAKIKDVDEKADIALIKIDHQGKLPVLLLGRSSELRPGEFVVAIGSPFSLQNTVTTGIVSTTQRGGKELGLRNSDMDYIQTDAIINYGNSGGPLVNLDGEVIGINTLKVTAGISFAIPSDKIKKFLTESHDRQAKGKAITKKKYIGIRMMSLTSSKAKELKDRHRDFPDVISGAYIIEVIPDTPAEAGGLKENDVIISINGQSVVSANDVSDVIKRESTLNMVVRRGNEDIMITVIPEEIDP
mABHD4 FP = inhibitors of mouse ABHD4 | AID 720543 | Q8VD66 | inhibition, % at 8.92 µM | purified mABHD4, FP-Rh probe fluorescence polarization | 0.54% of 370,000 active;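 active = inhibition exceeding the mean over every tested compound plus 3 SD, cut at about 30% in these data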;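 also: 0% = plate median of compound wells and 100% = S159A mutant with DMSO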
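Assay system: mABHD4 protein; medium: HEPES pH 7.0, NaCl, Pluronic buffer; dosing: 8.92 µM, single dose; schedule: 45 min + 60 min at 25 °C; signal: FP readout, ex 525 nm / em 598 nm; read-out: normalized percent inhibition of probe labeling; repeats: single replicate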
rCAG RNA binder = molecules binding r(CAG) RNA repeats; AID 651821; inhibition, % at 3 µM; 1.3% of 370,000 active; r(CAG) RNA repeat, TO-PRO-1 dye displacement fluorescence;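 active = inhibition above the plate cutoff, the mean of all test compounds on that plate plus 3 SD, cut at about 35% in these data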;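 also: 0% = DMSO alone and 100% = 100 µM mitoxantrone as full dye displacement; higher means more dye released from RNA so lower well fluorescence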
PRMT1 FP inh = inhibitors of human PRMT1. Q99873. recombinant PRMT1, activity-based probe fluorescence polarization. inhibition, % at 2.79 µM. 1.3% of 370,000 active;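 active = inhibition above about 21% made by adding two undisclosed values, limit read from the data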
SIAE inh = blocks human sialic acid acetylesterase | SIAE FP-Rh probe binding, fluorescence polarization | 0.69% of 370,000 active | inhibition, % at 9.66 µM | Q9HAT2 | AID 1053197;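 active = inhibition above a cutoff: mean of compounds within the control limits plus 3 SD of those, cut at about 17% in these data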;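 also: 0% = plate median of compound wells and 100% = probe without SIAE protein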
rCAG binder conf = r(CAG) RNA repeat binding, confirmation; shares compounds with rCAG RNA binder; TO-PRO-1 dye displacement fluorescence; inhibition, % at 3 µM; 70% of 4,300 active;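 active = inhibition above a per-plate cutoff, the mean inhibition of sample wells plus 3 SD, cut at about 35% in these data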;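 also: loss of TO-PRO-1 fluorescence as compound displaces dye from 1x1 AA loop RNA; 0% = DMSO only wells and 100% = 100 µM mitoxantrone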
DNA CAG counter = DNA CAG dye complex inhibition counter-screen | shares compounds with rCAG RNA binder | d(CAG) DNA oligo TO-PRO-1 dye displacement, fluorescence | inhibition, % at 3 µM | 94% of 4,300 active | AID 652068;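 active = inhibition above its plate's cutoff, the mean test-well inhibition plus 3 SD, cut at about 4.8% in these data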;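 also: 0% = DNA dye mix with DMSO and 100% = 100 µM mitoxantrone; hits displace the dye from DNA and so lower well fluorescence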
DNA CAG DR = disrupts DNA CAG TO-PRO-1 complex in dose response. 20% of 250 active. shares compounds with rCAG RNA binder. AID 686960. DNA CAG/GTC duplex TO-PRO-1 dye displacement fluorescence. IC50, µM; in the data active = IC50 below about 10 µM
Numbers without * were called inactive; i = inactive; nt = no result given.

SMILES	HTRA1 inh	mABHD4 FP	rCAG RNA binder	PRMT1 FP inh	SIAE inh	rCAG binder conf	DNA CAG counter	others
CCOC(=O)N1CCN(C(=O)C[C@@H]2C[C@@]3(C(=O)OCC)CCCC=C3N(Cc3ccc(Cl)cc3Cl)C2=O)CC1	nt	-5	5	1	-4	nt	nt
COc1cc(/C=C2\SC(=Nc3ccccc3)N(Cc3ccco3)C2=O)ccc1OC(C)C(=O)O (stereo unspecified)	-19	-19	67*	-2	-1	71*	29*	DNA CAG DR=i
O=C(c1c(O)cc(O)cc1O)C1c2c(cc(O)c3c2O[C@H](c2ccc(O)cc2)[C@@H](O)C3)OC1c1ccc(O)cc1 (stereo partly specified)	16	-27	37*	6	1	45*	16*
Cc1oc2cc3oc(=O)c(CC(=O)O)c(C)c3cc2c1-c1ccccc1	-21	3	47*	3	-15	39*	11*
C[C@H]1[C@@H](OC(=O)NCc2ccccc2)CC[C@@]23CCCN2C(=O)CCC[C@@H]13	nt	-1	nt	-2	-1	nt	nt
Cc1cc(C)c(N=Cc2c(O)c3ccccc3oc2=O)c(C)c1	-4	-2	-2	-1	7	nt	nt
CCC(=O)Nc1sc2c(c1C(N)=O)CCC2	1	-10	2	2	5	nt	nt
Cc1ccc(C)c(S(=O)(=O)Nc2ccccc2C(=O)Nc2cc(C)on2)c1	-20	-10	77*	-2	3	77*	32*	DNA CAG DR=i
Cc1nnc(SC(C(=O)Nc2ccc(Cl)c([N+](=O)[O-])c2)c2ccccc2)[nH]c1=O (stereo unspecified)	-38	-17	61*	6	-4	40*	12*
CC(C)(C)c1ccc2c(c1)OC(C(=O)N/N=C\c1ccc(-c3cccc(C(=O)O)c3)o1)CO2 (stereo unspecified)	-22	-5	41*	-1	-16	77*	43*
O=C(O)c1oc2ccccc2c1CSc1ccc(Cl)cc1	-26	3	40*	4	2	23	4
CCN1C(=O)/C(=C/c2ccc(OCc3ccc(C(=O)O)cc3)c(Cl)c2)NC1=S	-38	-33	57*	-5	-11	51*	16*
COc1cccc(-c2csc(NC(=O)Nc3ccccc3)n2)c1	-44	-108	54*	10	-79	29	25*
COc1ccc(N2CCN(C(=O)CN(C)S(=O)(=O)c3cc(C)ccc3OC)CC2)cc1	5	-1	-1	0	5	nt	nt
O=C(O)c1ccccc1OCc1ccccc1Br	2	4	-5	-1	-1	nt	nt
Cc1noc(NS(=O)(=O)c2ccc(NC(=O)c3ccc(Cl)c(S(=O)(=O)N(C)c4ccccc4)c3)cc2)c1C	-11	-15	91*	1	-1	84*	55*
O=C(COC(=O)c1ccc(Br)o1)Nc1ncc([N+](=O)[O-])s1	17	23	34	12	-8	nt	nt
Cc1ccc(S(=O)(=O)Oc2ccc(/C=C(/NC(=O)c3ccccc3)C(=O)O)cc2)cc1	-6	-3	40*	1	-6	37*	9.3*
CC(C)CNC(=O)OCc1cn(Cc2cccc(Cl)c2)nn1	nt	-3	0	-7	3	nt	nt
O=C(CCC1CCN(C(=O)CC2=CCCCC2)CC1)NCc1ccc(F)cc1	5	4	-2	0	-2	nt	nt
O=C(Nc1ccc(F)cc1F)Nc1csc2ccccc12	nt	-1	10	11	4	nt	nt
CCOC(=O)c1c(-c2ccc(C)cc2)csc1NC(=O)/C(C#N)=C/c1ccc(O)c(OC)c1	-29	-25	37*	-4	-12	74*	48*
Cc1c(NC(=O)C2CCCN(S(=O)(=O)c3ccc(C(C)(C)C)cc3)C2)c(=O)n(-c2ccccc2)n1C (stereo unspecified)	nt	-2	-1	0	2	nt	nt
CCN(CC)C(=O)CC[C@H]1CC[C@]2(CCCN(C(=O)C3CCCC3)C2)O1	nt	6	0	3	-5	nt	nt
CCOC(=O)c1sc(N2N=C(C)/C(=C\c3ccc(OCC(=O)OC)cc3)C2=O)nc1C	18	2	52*	1	-9	45*	10*
